# Data published in ChEMBL document CHEMBL4689842, “EUbOPEN Chemogenomics Library wave 1” (2021).
# Test system: HEK-293T
# Assay: Multiplex assay against HEK293T;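 as to Population Tubulin-Different-Phenotype (%): share of the cells with healthy nuclei that show this phenotype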
# Assay type: toxicity, cell-based
# Settings: human
# Outline: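 Tubulin, mitochondrial-mass and membrane-permeability phenotypes are per cents of healthy-nucleus cells. Cells were gated by CellPathfinder machine learning into Hoechst high-intensity objects or normal cells, normal cells into healthy, pyknosed or fragmented nuclei, and pyknosed cells into mitotic or apoptotic. Before that, live cells stained at seeding with Hoechst33342, BioTracker Green Microtubule Cytoskeleton Dye, MitoTracker Red and Annexin V Alexa Fluor 680 were imaged on a CQ1 microscope at 37°C and 5% CO2 after compound addition.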
# [1] = 12 h, 1 µM, compound concentration 1 uM, replicate 1
# [2] = 12 h, 1 µM, compound concentration 1 uM, replicate 2
# [3] = 12 h, 10 µM, compound concentration 10 uM, replicate 1
# [4] = 12 h, 10 µM, compound concentration 10 uM, replicate 2
# [5] = 24 h, 1 µM, compound concentration 1 uM, replicate 1
# [6] = 24 h, 1 µM, compound concentration 1 uM, replicate 2
# [7] = 24 h, 10 µM, compound concentration 10 uM, replicate 1
# [8] = 24 h, 10 µM, compound concentration 10 uM, replicate 2
# [9] = 48 h, 1 µM, compound concentration 1 uM, replicate 1
# [10] = 48 h, 1 µM, compound concentration 1 uM, replicate 2
# [11] = 48 h, 10 µM, compound concentration 10 uM, replicate 1
# [12] = 48 h, 10 µM, compound concentration 10 uM, replicate 2
smiles,measurement,setting,value
Cn1nc(C(F)(F)F)cc1-c1cnc(N2CCc3cc(S(=O)(=O)Nc4c(F)cc(Cl)cc4F)cc(N4CCCC4=O)c32)nc1 [TP-020],Population Apoptotic (%),[1],25%
same,Population Fragmented Nuclei (%),[1],10%
same,Population Healthy Nuclei (%),[1],71%
same,Population Hoechst High Intensity Objects (%),[1],10%
same,Population Membrane Permeable-Phenotype (%),[1],6%
same,Population Mitochondria Different-Phenotype (%),[1],9%
same,Population Mitotic Cells (%),[1],74%
same,Population Normal (%),[1],89%
same,Population Pyknosed Nuclei (%),[1],18%
same,Population Tubulin-Different-Phenotype (%),[1],16%
same,Total Cell Count,[1],692
same,Population Apoptotic (%),[2],16%
same,Population Fragmented Nuclei (%),[2],5%
same,Population Healthy Nuclei (%),[2],89%
same,Population Hoechst High Intensity Objects (%),[2],1%
same,Population Membrane Permeable-Phenotype (%),[2],9%
same,Population Mitochondria Different-Phenotype (%),[2],13%
same,Population Mitotic Cells (%),[2],83%
same,Population Normal (%),[2],98%
same,Population Pyknosed Nuclei (%),[2],5%
same,Population Tubulin-Different-Phenotype (%),[2],37%
same,Total Cell Count,[2],1398
same,Population Apoptotic (%),[3],17%
same,Population Fragmented Nuclei (%),[3],14%
same,Population Healthy Nuclei (%),[3],63%
same,Population Hoechst High Intensity Objects (%),[3],11%
same,Population Membrane Permeable-Phenotype (%),[3],2%
same,Population Mitochondria Different-Phenotype (%),[3],2%
same,Population Mitotic Cells (%),[3],82%
same,Population Normal (%),[3],88%
same,Population Pyknosed Nuclei (%),[3],21%
same,Population Tubulin-Different-Phenotype (%),[3],3%
same,Total Cell Count,[3],565
same,Population Apoptotic (%),[4],4%
same,Population Fragmented Nuclei (%),[4],9%
same,Population Healthy Nuclei (%),[4],86%
same,Population Hoechst High Intensity Objects (%),[4],1%
same,Population Mitochondria Different-Phenotype (%),[4],5%
same,Population Mitotic Cells (%),[4],95%
same,Population Normal (%),[4],98%
same,Population Pyknosed Nuclei (%),[4],4%
same,Population Tubulin-Different-Phenotype (%),[4],5%
same,Total Cell Count,[4],1658
same,Population Apoptotic (%),[5],21%
same,Population Fragmented Nuclei (%),[5],10%
same,Population Hoechst High Intensity Objects (%),[5],7%
same,Population Membrane Permeable-Phenotype (%),[5],12%
same,Population Mitochondria Different-Phenotype (%),[5],8%
same,Population Mitotic Cells (%),[5],78%
same,Population Normal (%),[5],92%
same,Population Pyknosed Nuclei (%),[5],8%
same,Population Tubulin-Different-Phenotype (%),[5],31%
same,Total Cell Count,[5],805
same,Population Apoptotic (%),[6],6%
same,Population Fragmented Nuclei (%),[6],12%
same,Population Healthy Nuclei (%),[6],81%
same,Population Hoechst High Intensity Objects (%),[6],1%
same,Population Membrane Permeable-Phenotype (%),[6],13%
same,Population Mitochondria Different-Phenotype (%),[6],6%
same,Population Mitotic Cells (%),[6],93%
same,Population Normal (%),[6],98%
same,Population Pyknosed Nuclei (%),[6],5%
same,Population Tubulin-Different-Phenotype (%),[6],47%
same,Total Cell Count,[6],1839
same,Population Apoptotic (%),[7],26%
same,Population Fragmented Nuclei (%),[7],11%
same,Population Healthy Nuclei (%),[7],77%
same,Population Hoechst High Intensity Objects (%),[7],5%
same,Population Membrane Permeable-Phenotype (%),[7],8%
same,Population Mitochondria Different-Phenotype (%),[7],1%
same,Population Mitotic Cells (%),[7],73%
same,Population Normal (%),[7],94%
same,Population Pyknosed Nuclei (%),[7],10%
same,Population Tubulin-Different-Phenotype (%),[7],7%
same,Total Cell Count,[7],670
same,Population Apoptotic (%),[8],3%
same,Population Fragmented Nuclei (%),[8],26%
same,Population Healthy Nuclei (%),[8],71%
same,Population Hoechst High Intensity Objects (%),[8],3%
same,Population Membrane Permeable-Phenotype (%),[8],5%
same,Population Mitochondria Different-Phenotype (%),[8],0%
same,Population Mitotic Cells (%),[8],96%
same,Population Normal (%),[8],96%
same,Population Pyknosed Nuclei (%),[8],2%
same,Population Tubulin-Different-Phenotype (%),[8],5%
same,Total Cell Count,[8],2801
CCc1cccc(CC)c1NC(=O)c1nn(C)c2c1CCc1cnc(Nc3ccc(C(=O)NC4CCN(C)CC4)cc3OC(F)(F)F)nc1-2,Population Apoptotic (%),[1],66%
same,Population Fragmented Nuclei (%),[1],8%
same,Population Healthy Nuclei (%),[1],46%
same,Population Hoechst High Intensity Objects (%),[1],11%
same,Population Membrane Permeable-Phenotype (%),[1],3%
same,Population Mitochondria Different-Phenotype (%),[1],93%
same,Population Mitotic Cells (%),[1],33%
same,Population Normal (%),[1],88%
same,Population Pyknosed Nuclei (%),[1],45%
same,Population Tubulin-Different-Phenotype (%),[1],68%
same,Total Cell Count,[1],312
same,Population Apoptotic (%),[2],28%
same,Population Fragmented Nuclei (%),[2],4%
same,Population Healthy Nuclei (%),[2],39%
same,Population Hoechst High Intensity Objects (%),[2],4%
same,Population Membrane Permeable-Phenotype (%),[2],2%
same,Population Mitochondria Different-Phenotype (%),[2],57%
same,Population Mitotic Cells (%),[2],71%
same,Population Normal (%),[2],95%
same,Population Pyknosed Nuclei (%),[2],56%
same,Population Tubulin-Different-Phenotype (%),[2],62%
same,Total Cell Count,[2],251
same,Population Apoptotic (%),[3],80%
same,Population Fragmented Nuclei (%),[3],11%
same,Population Healthy Nuclei (%),[3],31%
same,Population Hoechst High Intensity Objects (%),[3],11%
same,Population Membrane Permeable-Phenotype (%),[3],0%
same,Population Mitochondria Different-Phenotype (%),[3],98%
same,Population Mitotic Cells (%),[3],19%
same,Population Normal (%),[3],88%
same,Population Pyknosed Nuclei (%),[3],57%
same,Population Tubulin-Different-Phenotype (%),[3],98%
same,Total Cell Count,[3],300
same,Population Apoptotic (%),[4],73%
same,Population Fragmented Nuclei (%),[4],4%
same,Population Healthy Nuclei (%),[4],16%
same,Population Hoechst High Intensity Objects (%),[4],7%
same,Population Membrane Permeable-Phenotype (%),[4],4%
same,Population Mitochondria Different-Phenotype (%),[4],86%
same,Population Mitotic Cells (%),[4],26%
same,Population Normal (%),[4],92%
same,Population Pyknosed Nuclei (%),[4],78%
same,Population Tubulin-Different-Phenotype (%),[4],86%
same,Total Cell Count,[4],152
same,Population Apoptotic (%),[5],63%
same,Population Fragmented Nuclei (%),[5],10%
same,Population Healthy Nuclei (%),[5],53%
same,Population Hoechst High Intensity Objects (%),[5],10%
same,Population Membrane Permeable-Phenotype (%),[5],1%
same,Population Mitochondria Different-Phenotype (%),[5],84%
same,Population Mitotic Cells (%),[5],36%
same,Population Normal (%),[5],89%
same,Population Pyknosed Nuclei (%),[5],36%
same,Population Tubulin-Different-Phenotype (%),[5],56%
same,Total Cell Count,[5],342
same,Population Apoptotic (%),[6],25%
same,Population Fragmented Nuclei (%),[6],2%
same,Population Healthy Nuclei (%),[6],59%
same,Population Hoechst High Intensity Objects (%),[6],4%
same,Population Membrane Permeable-Phenotype (%),[6],3%
same,Population Mitochondria Different-Phenotype (%),[6],52%
same,Population Mitotic Cells (%),[6],74%
same,Population Normal (%),[6],95%
same,Population Pyknosed Nuclei (%),[6],38%
same,Population Tubulin-Different-Phenotype (%),[6],55%
same,Total Cell Count,[6],287
same,Population Apoptotic (%),[7],74%
same,Population Fragmented Nuclei (%),[7],12%
same,Population Healthy Nuclei (%),[7],42%
same,Population Hoechst High Intensity Objects (%),[7],10%
same,Population Membrane Permeable-Phenotype (%),[7],4%
same,Population Mitochondria Different-Phenotype (%),[7],98%
same,Population Mitotic Cells (%),[7],25%
same,Population Normal (%),[7],89%
same,Population Pyknosed Nuclei (%),[7],45%
same,Population Tubulin-Different-Phenotype (%),[7],98%
same,Total Cell Count,[7],342
same,Population Apoptotic (%),[8],93%
same,Population Fragmented Nuclei (%),[8],6%
same,Population Healthy Nuclei (%),[8],32%
same,Population Hoechst High Intensity Objects (%),[8],5%
same,Population Membrane Permeable-Phenotype (%),[8],0%
same,Population Mitochondria Different-Phenotype (%),[8],93%
same,Population Mitotic Cells (%),[8],6%
same,Population Normal (%),[8],94%
same,Population Pyknosed Nuclei (%),[8],61%
same,Population Tubulin-Different-Phenotype (%),[8],91%
same,Total Cell Count,[8],158
same,Population Apoptotic (%),[9],43%
same,Population Fragmented Nuclei (%),[9],14%
same,Population Healthy Nuclei (%),[9],59%
same,Population Hoechst High Intensity Objects (%),[9],12%
same,Population Membrane Permeable-Phenotype (%),[9],0%
same,Population Mitochondria Different-Phenotype (%),[9],57%
same,Population Mitotic Cells (%),[9],56%
same,Population Normal (%),[9],87%
same,Population Pyknosed Nuclei (%),[9],26%
same,Population Tubulin-Different-Phenotype (%),[9],46%
same,Total Cell Count,[9],417
same,Population Apoptotic (%),[10],27%
same,Population Fragmented Nuclei (%),[10],7%
same,Population Healthy Nuclei (%),[10],69%
same,Population Hoechst High Intensity Objects (%),[10],3%
same,Population Membrane Permeable-Phenotype (%),[10],2%
same,Population Mitochondria Different-Phenotype (%),[10],32%
same,Population Mitotic Cells (%),[10],72%
same,Population Normal (%),[10],96%
same,Population Pyknosed Nuclei (%),[10],23%
same,Population Tubulin-Different-Phenotype (%),[10],43%
same,Total Cell Count,[10],410
same,Population Apoptotic (%),[11],84%
same,Population Fragmented Nuclei (%),[11],14%
same,Population Healthy Nuclei (%),[11],52%
same,Population Membrane Permeable-Phenotype (%),[11],3%
same,Population Mitochondria Different-Phenotype (%),[11],94%
same,Population Mitotic Cells (%),[11],15%
same,Population Pyknosed Nuclei (%),[11],32%
same,Population Tubulin-Different-Phenotype (%),[11],88%
same,Total Cell Count,[11],339
same,Population Apoptotic (%),[12],91%
same,Population Fragmented Nuclei (%),[12],8%
same,Population Healthy Nuclei (%),[12],38%
same,Population Hoechst High Intensity Objects (%),[12],13%
same,Population Membrane Permeable-Phenotype (%),[12],6%
same,Population Mitochondria Different-Phenotype (%),[12],93%
same,Population Mitotic Cells (%),[12],8%
same,Population Normal (%),[12],86%
same,Population Pyknosed Nuclei (%),[12],52%
same,Population Tubulin-Different-Phenotype (%),[12],86%
same,Total Cell Count,[12],173
